System: MS2 coat protein
Test: apparent Kd, MS2 coat protein; higher = weaker binding; RNA-MaP array; FMN 200 µM where present
Procedure, shortened: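 The apparent Kd comes from binding curves fitted cluster by cluster, filtered, and summarised as a median. Those curves followed SNAP-549-labelled MS2 coat protein from 0.7 or 1.5 nM, doubling to 3 µM, on Illumina sequencing-chip clusters where stalled E. coli RNA polymerase had transcribed the designs, without and then with constant ligand. The buffer was 100 mM Tris-HCl pH 7.5, 80 mM KCl, 4 mM MgCl2, BSA, DTT, yeast tRNA and Tween-20, and green signal was normalised to red-channel RNA signal and control-cluster median Fmax.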

[1] = designed as: ON switch for flavin mononucleotide, no ligand
[2] = ligand present: flavin mononucleotide, designed as: ON switch for flavin mononucleotide
[3] = designed as: OFF switch for flavin mononucleotide, no ligand
[4] = ligand present: flavin mononucleotide, designed as: OFF switch for flavin mononucleotide

Row | Sequence | apparent Kd [1] | apparent Kd [2] | apparent Kd [3] | apparent Kd [4]
1 | GGGUACAUCGGAGGAUAUCAUGUAAAUACAUGAGGAUCACCCAUGUGGAUGGAGACAUCGGAGAUUGAGAAGGCCGAUGUACCG | 10.9 nM | 5.56 nM | – | –
2 | GGGUACAUCGGAGGAUAUCAUGUAGACACAUGAGGAUCACCCAUGUCGAUGGAGACAUCGGAGAUUGAGAAGGCCGAUGUACCG | 435 nM | 23.9 nM | – | –
3 | GGGUACAUCGGAGGAUAUCAUGUUAAUACAUGAGGAUCACCCAUGUCGAUGGAGACAUCGGAGAUUGAGAAGGCCGAUGUACCG | 322 nM | 11.4 nM | – | –
4 | GGGUACAUGGGAGGAUAUCAUGUAGAUACAUGAGGAUCACCCAUGUCGAUGGAGACAUCGGAGAUUGAGAAGGCCCAUGUACCG | 696 nM | 36.1 nM | – | –
5 | GGGUAUAUCGGAGGAUAUCAUGUAAAUACAUGAGGAUCACCCAUGUCGAUGGAGACAUCGGAGAUUGAGAAGGCCGAUGUACCG | 163 nM | 9.34 nM | – | –
6 | GGGUCAACAUGAGGAUCACCCAUGUAGGAUAUCGCUAUUGUAAUCAUGAAACAUGAUUACAAUAGCGAGAAGGACAUAUGCAAA | – | – | 11.3 nM | 23.4 nM
7 | GGGUGGCGUAGAGGAUAUAUGGUACAUGAGGAUCACCCAUGUGCAUAUGAUGUUCAUGUUUAUGUAUAGAAGGCUACGUCGCUA | 40.6 nM | 42.8 nM | – | –
8 | GGGUUGGGAGGAUAUCCAAUAUAUGACAUGAGGAUCACCCAUGUUUCCACUCGUACCUCCGGAGAAGGCCCAUCCC | – | – | 22.9 nM | 21.1 nM
9 | GGUACCAUCACAGGAUAUGCUUUCCUUUGGGAAGCAGAAGGGUGUAACAUGAGGAUCACCCAUGUGGUGCCAGGGCGUGAGCCC | 470 nM | 42.6 nM | – | –
10 | GGUACCAUCACAGGAUAUGCUUUCCUUUGGGAAGCAGAAGGGUGUAACAUGAGGAUCACCCAUGUGGUGCCAGGGCGUGAGCCU | 216 nM | 16 nM | – | –
11 | GGUACUCAAAGAGUACCAAUACGAACAUGAGGAUCACCCAUGUAGGAUAUGCUACUCAAAGAGUAGCAGAAGGACAUGUGCCUC | – | – | 418 nM | 38.5 nM
12 | GGUAUACAUGAGGAUCACCCAUGUCGUAUGACAUGAGGAUAUGUACAGACUUCGGUCUGUACAGAAGGCGUGUGUC | 362 nM | 158 nM | – | –
13 | GGUCAUCAAGUCAGGAUAUCGUCUGGUCGGUCUGGCGAGAAGGGACAUGAGGAUCACCCAUGUCGUCUCAUCAG | – | – | 15.2 nM | 17.7 nM
14 | GGUCCAACAUGAGGAUAUAGCACCUUAUUGGUGCUAGAAGGCGUGUCGAUAGACAUGAGGAUCACCCAUGUAAUAAAUUGGACC | 793 nM | 139 nM | – | –
15 | GGUCCACGAGGAUAUCGAUUAUAGUACAUGAGGAUCACCCAUGUUGUCCAGGUUUCGAUUCGAGAAGGCGUGGGUU | – | – | 54.4 nM | 39 nM
16 | GGUCCGUAACAGAAGGCCGUAACUGGUAGUGGCGGAGGAUAUGUGGGCGGCCCUUGACAACAUGAGGAUCACCCAUGUAUGUAA | 335 nM | 20.3 nM | – | –
17 | GGUCCGUGUACAUGAGGAUCACCCAUGUCGAUGUUUCCUGGACAGGAUAUAUGCUUAAUACCGACAUAGAAGGGUCCACGUGUG | 91 nM | 191 nM | – | –
18 | GGUCGGAGCAGAGGAUAUUACAUGAGGAUCACCCAUGUAUGAACCAAUAGCUGGAAACAGCAAUGUAAGAAGGCUGCUCCGACA | – | – | 13.5 nM | 173 nM
19 | GGUCGUCAAGUCAGGAUAUCGUUUGGUCGGUGUGGCGAGAAGGGACAUGAGGAUCACCCAUGUCGUCUCAUCAG | – | – | 27 nM | 29.9 nM
20 | GGUGCACAUGAGAAGGCGAUCAUGAAACAUGAUCGAGGAUAUCAUGUAAACAUGAGGAUCACCCAUGUAUGGGAAAAGUGCACC | 114 nM | 10.9 nM | – | –
21 | GGUGCGAUGUAGAAGGCAGAUCUGAUUCAGAUCUGAGGAUAUACAUGAGGAUCACCCAUGUAAACGCACCGCACGAGAGUGCAA | – | – | 6.6 nM | 8.12 nM
22 | GGUGCGUAUGUGAGGAUAUGCUGGUCCUUGGAUCGGCAGAAGGCACAUGAGGAUCACCCAUGUGGUGUCGUACA | – | – | 411 nM | 34.7 nM
23 | GGUGGACAUGAGGAUCACCCAUGUGAGGAUAUCGGCCGGUUCGUGGUGGCUGGCGUCUCGAGAAGGCGCAUAGU | – | – | 35 nM | 45.7 nM

From the EternaBench riboswitch data
